Test results taken from ChEMBL document CHEMBL1147132, “Structure-activity relationship studies of gonadotropin-releasing hormone antagonists containing S-aryl/alkyl norcysteines and their oxidized derivatives” (J Med Chem, 2007).
In brackets after ≈: the same amount, converted by molar mass.

What was measured:
[1] = biological target: T1, Gonadotropin-releasing hormone receptor (Homo sapiens, UniProt P30968); test: Antagonist activity at human GnRHR expressed in HEK293 cells assessed as inhibition of GnRH-induced luciferase response by reporter gene assay; format: functional, cell-based
T1 sequence (P30968 whole entry): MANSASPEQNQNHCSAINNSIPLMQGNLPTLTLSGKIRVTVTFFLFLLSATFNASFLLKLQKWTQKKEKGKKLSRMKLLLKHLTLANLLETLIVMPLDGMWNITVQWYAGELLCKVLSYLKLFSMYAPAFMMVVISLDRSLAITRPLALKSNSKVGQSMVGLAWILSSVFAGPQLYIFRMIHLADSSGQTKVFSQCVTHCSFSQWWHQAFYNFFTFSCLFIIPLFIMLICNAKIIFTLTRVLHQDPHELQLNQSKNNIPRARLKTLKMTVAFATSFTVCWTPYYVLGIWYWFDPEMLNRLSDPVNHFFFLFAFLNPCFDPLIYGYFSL
Summary of the method: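 HEK293 cells stably expressing cloned human GnRHR and an LH alpha-subunit-promoter luciferase reporter, plated overnight. Compound in 1% DMSO was added 10 min before GnRH (1 nM final), then ≥5 h at 37 °C, 5% CO2, then luminescence. 11 half-log concentrations in duplicate. IC50 from four-parameter logistic fit, reported as geometric mean of ≥2 experiments.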

[2] = Solubility in 5% mannitol; format: physicochemical
[3] = biological target: T2, Gonadotropin-releasing hormone receptor (Homo sapiens) (UniProt P30968); test: Antagonist activity at human GnRHR expressed in COS7 cells assessed as inhibition of GnRH-stimulated inositol phosphate production after 2 hrs; format: functional, cell-based; settings: COS-7, filed as antagonist
T2 sequence (whole entry): T1 sequence (P30968 whole entry)
Summary of the method: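 COS-7 cells transiently transfected with WT hGnRH-R cDNA, labelled 18 h at 37 °C with 4 μCi/mL [3H]myo-inositol in inositol-free DMEM. Cells were washed in medium with 5 mM LiCl, then co-incubated 2 h at 37 °C with 10−8 M GnRH plus analogue at 10−8 to 10−5 M. IP was measured by Dowex anion-exchange and scintillation counting. Triplicate, repeated three or more times.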

[4] = biological target: T3, Gonadotropin-releasing hormone receptor (Rattus norvegicus, UniProt P30969); test: Antagonist activity at rat GnRHR expressed in HEK293 cells assessed as inhibition of GnRH-induced luciferase response by reporter gene assay; format: functional, cell-based
T3 sequence (P30969 whole entry): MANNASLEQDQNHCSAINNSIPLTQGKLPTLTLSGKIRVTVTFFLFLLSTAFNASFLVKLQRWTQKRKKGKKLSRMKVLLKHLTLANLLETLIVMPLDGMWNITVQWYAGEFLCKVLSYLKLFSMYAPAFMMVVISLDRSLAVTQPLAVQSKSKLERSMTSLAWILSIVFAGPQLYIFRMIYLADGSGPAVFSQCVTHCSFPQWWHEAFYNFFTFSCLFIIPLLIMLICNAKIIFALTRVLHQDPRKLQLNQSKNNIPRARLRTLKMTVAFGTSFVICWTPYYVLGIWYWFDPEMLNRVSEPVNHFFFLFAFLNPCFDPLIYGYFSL
Summary of the method: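 Rat GnRHR stably expressed in HEK293 cells, transiently transfected with an NFAT-responsive luciferase reporter, plated after 16 h and assayed next day. Compound in 1% DMSO was given 10 min before 1 nM GnRH (final), ≥5 h at 37 °C, then luminescence. Duplicates at 11 half-log concentrations. IC50 by four-parameter logistic fit, geometric mean of ≥2 experiments.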

[5] = Ratio of IC50 for rat GnRHR to IC50 for human GnRHR in HEK293 cells; format: functional
Rattus norvegicus = test: Inhibition of plasma testosterone levels in Sprague-Dawley rat at 19.6 uM, sc by enzyme-linked immunosorbent assay; format: functional
Summary of the method: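 Intact adult male Sprague-Dawley rats (275–310 g, 3 per group) received subcutaneous mini-pumps for seven days. Solutions were in 1:3 DMSO/water: 19.6 μM (~0.66 nM/day/kg), or 9.8 μM (~0.33 nM/day/kg). Sham-operated controls. Plasma was sampled on days 3–7 and testosterone measured by ELISA. Values are means of days 4–7.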

Row | IC50 [1] | solubility [2] | Activity [3] | IC50 [4] | Compound | Ratio IC50 [5] | Plasma testosterone level (Rattus norvegicus)
1 | 0.83 nM (antagonist) | 50 mg/mL (≈ 31.6 mM) |  |  | CC(=O)Nc1ccc(C[C@H](NC(=O)[C@H](CO)NC(=O)[C@@H](Cc2cccnc2)NC(=O)[C@@H](Cc2ccc(Cl)cc2)NC(=O)[C@@H](Cc2ccc3ccccc3c2)NC(C)=O)C(=O)N[C@H](Cc2ccc(NC(C)=O)cc2)C(=O)N[C@@H](CC(C)C)C(=O)N[C@@H](CCCCNC(C)C)C(=O)N2CCC[C@H]2C(=O)N[C@@H](C(N)=O)[S+](C)[O-])cc1 (stereo not given in full) |  | 
2 | 39 nM (antagonist) | 50 mg/mL (≈ 32.7 mM) |  |  | CC(=O)Nc1ccc(C[C@H](NC(=O)[C@H](CO)NC(=O)[C@@H](CCC(N)=O)NC(=O)[C@@H](Cc2ccc(Cl)cc2)NC(=O)[C@@H](Cc2ccc3ccccc3c2)NC(C)=O)C(=O)N[C@H](Cc2ccc(NC(C)=O)cc2)C(=O)N[C@H](SC(C)C)C(=O)N[C@@H](CCCCNC(C)C)C(=O)N2CCC[C@H]2C(=O)N[C@H](C)C(N)=O)cc1 |  | 
3 | 85 nM (antagonist) | 50 mg/mL (≈ 32.3 mM) |  |  | CC(=O)Nc1ccc(C[C@H](NC(=O)[C@H](CO)NC(=O)[C@@H](CCC(N)=O)NC(=O)[C@@H](Cc2ccc(Cl)cc2)NC(=O)[C@@H](Cc2ccc3ccccc3c2)NC(C)=O)C(=O)N[C@H](Cc2ccc(NC(C)=O)cc2)C(=O)N[C@@H](C(=O)N[C@@H](CCCCNC(C)C)C(=O)N2CCC[C@H]2C(=O)N[C@H](C)C(N)=O)[S+]([O-])C(C)C)cc1 (stereo not given in full) |  | 
4 | 25 nM (antagonist) | 50 mg/mL (≈ 32.3 mM) | Antagonist |  | CS[C@@H](NC(=O)[C@@H](Cc1cccnc1)NC(=O)[C@@H](Cc1ccc(Cl)cc1)NC(=O)[C@@H](Cc1ccc2ccccc2c1)NC(C)=O)C(=O)N[C@@H](Cc1ccc(NC(C)=O)cc1)C(=O)N[C@H](Cc1ccc(NC(C)=O)cc1)C(=O)N[C@@H](CC(C)C)C(=O)N[C@@H](CCCCNC(C)C)C(=O)N1CCC[C@H]1C(=O)N[C@H](C)C(N)=O |  | 
5 | 0.87 nM (antagonist) | 50 mg/mL (≈ 31.6 mM) |  |  | CC(=O)Nc1ccc(C[C@H](NC(=O)[C@H](CO)NC(=O)[C@@H](Cc2cccnc2)NC(=O)[C@@H](Cc2ccc(Cl)cc2)NC(=O)[C@@H](Cc2ccc3ccccc3c2)NC(C)=O)C(=O)N[C@H](Cc2ccc(NC(C)=O)cc2)C(=O)N[C@@H](CC(C)C)C(=O)N[C@@H](CCCCNC(C)C)C(=O)N2CCC[C@H]2C(=O)N[C@H](C(N)=O)[S+](C)[O-])cc1 (stereo not given in full) |  | 
6 | 3 nM (antagonist) | 50 mg/mL (≈ 31.9 mM) |  |  | CC(=O)Nc1ccc(C[C@H](NC(=O)[C@H](CO)NC(=O)[C@@H](Cc2cccnc2)NC(=O)[C@@H](Cc2ccc(Cl)cc2)NC(=O)[C@@H](Cc2ccc3ccccc3c2)NC(C)=O)C(=O)N[C@H](Cc2ccc(NC(C)=O)cc2)C(=O)N[C@@H](C(=O)N[C@@H](CCCCNC(C)C)C(=O)N2CCC[C@H]2C(=O)N[C@H](C)C(N)=O)[S+]([O-])C(C)C)cc1 (stereo not given in full) |  | 
7 | 4.6 nM (antagonist) | 50 mg/mL (≈ 31.9 mM) |  |  | CC(=O)Nc1ccc(C[C@H](NC(=O)[C@@H](NC(=O)[C@@H](Cc2cccnc2)NC(=O)[C@@H](Cc2ccc(Cl)cc2)NC(=O)[C@@H](Cc2ccc3ccccc3c2)NC(C)=O)[S+](C)[O-])C(=O)N[C@H](Cc2ccc(NC(C)=O)cc2)C(=O)N[C@@H](CC(C)C)C(=O)N[C@@H](CCCCNC(C)C)C(=O)N2CCC[C@H]2C(=O)N[C@H](C)C(N)=O)cc1 (stereo not given in full) |  | 
8 | 13 nM (antagonist) | 50 mg/mL (≈ 32.3 mM) |  |  | CC(=O)Nc1ccc(C[C@H](NC(=O)[C@H](CO)NC(=O)[C@@H](CCC(N)=O)NC(=O)[C@@H](Cc2ccc(Cl)cc2)NC(=O)[C@@H](Cc2ccc3ccccc3c2)NC(C)=O)C(=O)N[C@H](Cc2ccc(NC(C)=O)cc2)C(=O)N[C@H](C(=O)N[C@@H](CCCCNC(C)C)C(=O)N2CCC[C@H]2C(=O)N[C@H](C)C(N)=O)[S+]([O-])C(C)C)cc1 (stereo not given in full) |  | 
9 | 0.6 nM (antagonist) | 50 mg/mL (≈ 31.9 mM) | Antagonist | 1.7 nM (antagonist) | CS[C@@H](NC(=O)[C@@H]1CCCN1C(=O)[C@H](CCCCNC(C)C)NC(=O)[C@H](CC(C)C)NC(=O)[C@@H](Cc1ccc(NC(C)=O)cc1)NC(=O)[C@H](Cc1ccc(NC(C)=O)cc1)NC(=O)[C@H](CO)NC(=O)[C@@H](Cc1cccnc1)NC(=O)[C@@H](Cc1ccc(Cl)cc1)NC(=O)[C@@H](Cc1ccc2ccccc2c1)NC(C)=O)C(N)=O | 2.83 | 1.97 ng/mL
10 | 0.73 nM (antagonist) | 50 mg/mL (≈ 32.2 mM) | Antagonist | 4.4 nM (antagonist) | CC(=O)Nc1ccc(C[C@H](NC(=O)[C@H](CO)NC(=O)[C@@H](Cc2cccnc2)NC(=O)[C@@H](Cc2ccc(Cl)cc2)NC(=O)[C@H](NC(C)=O)Sc2ccc3ccccc3c2)C(=O)N[C@H](Cc2ccc(NC(C)=O)cc2)C(=O)N[C@@H](CC(C)C)C(=O)N[C@@H](CCCCNC(C)C)C(=O)N2CCC[C@H]2C(=O)N[C@H](C)C(N)=O)cc1 | 6.03 | 1.03 ng/mL
11 | 0.81 nM (antagonist) | 50 mg/mL (≈ 32.2 mM) | Antagonist |  | CC(=O)Nc1ccc(C[C@H](NC(=O)[C@H](CO)NC(=O)[C@@H](Cc2cccnc2)NC(=O)[C@@H](Cc2ccc(Cl)cc2)NC(=O)[C@@H](Cc2ccc3ccccc3c2)NC(C)=O)C(=O)N[C@H](Cc2ccc(NC(C)=O)cc2)C(=O)N[C@H](SC(C)C)C(=O)N[C@@H](CCCCNC(C)C)C(=O)N2CCC[C@H]2C(=O)N[C@H](C)C(N)=O)cc1 |  | 
12 | 6.9 nM (antagonist) | 50 mg/mL (≈ 31.9 mM) |  |  | CC(=O)Nc1ccc(C[C@H](NC(=O)[C@H](NC(=O)[C@@H](Cc2cccnc2)NC(=O)[C@@H](Cc2ccc(Cl)cc2)NC(=O)[C@@H](Cc2ccc3ccccc3c2)NC(C)=O)[S+](C)[O-])C(=O)N[C@H](Cc2ccc(NC(C)=O)cc2)C(=O)N[C@@H](CC(C)C)C(=O)N[C@@H](CCCCNC(C)C)C(=O)N2CCC[C@H]2C(=O)N[C@H](C)C(N)=O)cc1 (stereo not given in full) |  | 
13 | 3810 nM (antagonist) | 50 mg/mL (≈ 32 mM) |  |  | CC(=O)Nc1ccc(C[C@H](NC(=O)[C@H](CO)NC(=O)[C@@H](CCC(N)=O)NC(=O)[C@@H](Cc2ccc(Cl)cc2)NC(=O)[C@@H](Cc2ccc3ccccc3c2)NC(C)=O)C(=O)N[C@H](Cc2ccc(NC(C)=O)cc2)C(=O)N[C@H](C(=O)N[C@@H](CCCCNC(C)C)C(=O)N2CCC[C@H]2C(=O)N[C@H](C)C(N)=O)S(=O)(=O)C(C)C)cc1 |  | 
14 | 2000 nM (antagonist) | 50 mg/mL (≈ 32 mM) |  |  | CC(=O)Nc1ccc(C[C@H](NC(=O)[C@H](CO)NC(=O)[C@@H](CCC(N)=O)NC(=O)[C@@H](Cc2ccc(Cl)cc2)NC(=O)[C@@H](Cc2ccc3ccccc3c2)NC(C)=O)C(=O)N[C@H](Cc2ccc(NC(C)=O)cc2)C(=O)N[C@@H](C(=O)N[C@@H](CCCCNC(C)C)C(=O)N2CCC[C@H]2C(=O)N[C@H](C)C(N)=O)S(=O)(=O)C(C)C)cc1 |  | 
15 | 6.2 nM (antagonist) | 50 mg/mL (≈ 32.7 mM) |  |  | CC(=O)Nc1ccc(C[C@H](NC(=O)[C@H](CO)NC(=O)[C@@H](CCC(N)=O)NC(=O)[C@@H](Cc2ccc(Cl)cc2)NC(=O)[C@@H](Cc2ccc3ccccc3c2)NC(C)=O)C(=O)N[C@H](Cc2ccc(NC(C)=O)cc2)C(=O)N[C@@H](SC(C)C)C(=O)N[C@@H](CCCCNC(C)C)C(=O)N2CCC[C@H]2C(=O)N[C@H](C)C(N)=O)cc1 |  | 
16 | 1.2 nM (antagonist) | 50 mg/mL (≈ 31.9 mM) |  | 3.2 nM (antagonist) | CC(=O)Nc1ccc(C[C@H](NC(=O)[C@H](CO)NC(=O)[C@@H](Cc2cccnc2)NC(=O)[C@@H](Cc2ccc(Cl)cc2)NC(=O)[C@@H](Cc2ccc3ccccc3c2)NC(C)=O)C(=O)N[C@H](Cc2ccc(NC(C)=O)cc2)C(=O)N[C@H](C(=O)N[C@@H](CCCCNC(C)C)C(=O)N2CCC[C@H]2C(=O)N[C@H](C)C(N)=O)[S+]([O-])C(C)C)cc1 (stereo not given in full) | 2.67 | 3.22 ng/mL
